Test results as given in ChEMBL document CHEMBL1141591, “Lipophilic modifications to dinucleoside polyphosphates and nucleotides that confer antagonist properties at the platelet P2Y12 receptor” (J Med Chem, 2008).
Activity calls are given as the source filed them. The calls are words filed in the database; no cut-off is given here.

Legend:
P2Y purinoceptor 1 [1] = biological target: T1, P2Y purinoceptor 1 (Homo sapiens, UniProt P47900); experiment: Agonist activity at human recombinant P2Y1 receptor expressed in human 1321 cells at 100 uM by calcium mobilization assay; format: functional, cell-based
How it was run: (§1)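 1321N1 human astrocytoma cells expressing the recombinant receptor were loaded with Fluo-3 AM (2.5 µM final) for 60 min at 25 °C. Assay buffer: KCl 10, NaCl 118, CaCl2 2.5, MgCl2 1, HEPES 20, glucose 10 mM, pH 7.4. Cells were washed and then stimulated with compound. Intracellular calcium was read as the change in fluorescence (FLIPR). Values are EC50 in µM. SR means 5–20% of maximal response at the top concentration, usually 100 µM. NR means no response.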

P2Y purinoceptor 2 [2] = biological target: T2, P2Y purinoceptor 2 (Homo sapiens, UniProt P41231); experiment: Agonist activity at P2Y2 receptor expressed in human 1321 cells at 100 uM by calcium mobilization assay; format: functional, cell-based; how it was run: as §1
P2Y purinoceptor 6 [3] = biological target: T3, P2Y purinoceptor 6 (Homo sapiens, UniProt Q15077); experiment: Agonist activity at P2Y6 receptor expressed in human 1321 cells at 100 uM by calcium mobilization assay; format: functional, cell-based; how it was run: as §1
[4] = biological target: P2Y purinoceptor 4 (Homo sapiens) (UniProt P51582); experiment: Agonist activity at P2Y4 receptor expressed in human 1321 cells at 100 uM by calcium mobilization assay; format: functional, cell-based
P2Y purinoceptor 1 [5] = biological target: T1, P2Y purinoceptor 1; experiment: Agonist at human recombinant P2Y1 receptor expressed in human 1321 cells by calcium mobilization assay; format: functional, cell-based; how it was run: as §1
P2Y purinoceptor 2 [6] = biological target: T2, P2Y purinoceptor 2; experiment: Agonist activity at P2Y2 receptor expressed in human 1321 cells by calcium mobilization assay; format: functional, cell-based
P2Y purinoceptor 6 [7] = biological target: T3, P2Y purinoceptor 6; experiment: Agonist activity at P2Y6 receptor expressed in human 1321 cells by calcium mobilization assay; format: functional, cell-based; how it was run: as §1
[8] = biological target: P2Y purinoceptor 12 (Homo sapiens) (UniProt Q9H244); experiment: Antagonist activity at P2Y12 receptor assessed as inhibition of ADP-induced human platelet aggregation by washed platelet assay at 100 uM; format: functional
How it was run: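 Blood from healthy volunteers was anticoagulated with ACD and spun at 180g for 15 min to give PRP. Platelets were washed three times in HEPES-buffered saline, pH 7.4, with 0.2% BSA and 5 µM PGI2, then resuspended with 0.25 U/mL apyrase. The suspension held 1 mg/mL fibrinogen at 37 °C, stirred at 1000 rpm. Compound (usually 1 nM–100 µM) was added for 2 min, then ADP at EC90 (usually 1–10 µM). Optical aggregation was recorded for 8 min. IC50 came from a four-parameter logistic fit.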

[9] = biological target: P2Y purinoceptor 12 (Homo sapiens) (UniProt Q9H244); experiment: Antagonist activity at P2Y12 receptor assessed as inhibition of 2-MeS-ADP-induced human platelet aggregation; format: functional
How it was run: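 Washed human platelets (ACD-anticoagulated blood, PGI2/apyrase washes) with 1 mg/mL fibrinogen at 37 °C, stirred. Concentration–response curves to 2-MeS-ADP were run alone and with antagonist at 1, 3, 10, 30 or 100 µM. Aggregation was read optically. Schild (Arunlakshana-Schild) analysis gave KB and slope.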

[10] = biological target: P2Y purinoceptor 12 (Homo sapiens) (UniProt Q9H244); experiment: Reversal of antagonist activity at P2Y12 receptor in human washed platelets pretreated at 50 uM for 3 mins before addition of 2-Me-S-ADP and fibrinogen; format: functional
How it was run: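 Washed human platelets were incubated with 50 µM antagonist for 3 min at 37 °C without fibrinogen. One set was then stimulated directly with 2-MeS-ADP plus fibrinogen. The other set was centrifuged once, resuspended in drug-free medium, and then stimulated. Optical aggregation was monitored for 6–8 min.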

T3 sequence (Q15077 whole entry): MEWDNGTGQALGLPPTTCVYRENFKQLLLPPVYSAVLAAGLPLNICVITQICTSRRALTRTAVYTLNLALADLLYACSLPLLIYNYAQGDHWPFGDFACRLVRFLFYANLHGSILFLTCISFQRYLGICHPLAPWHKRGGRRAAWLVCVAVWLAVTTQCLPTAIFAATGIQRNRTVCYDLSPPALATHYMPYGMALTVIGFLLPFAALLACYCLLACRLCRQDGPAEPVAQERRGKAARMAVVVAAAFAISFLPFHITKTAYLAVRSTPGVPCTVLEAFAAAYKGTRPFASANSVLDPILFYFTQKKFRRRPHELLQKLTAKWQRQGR
T1 sequence (P47900 whole entry): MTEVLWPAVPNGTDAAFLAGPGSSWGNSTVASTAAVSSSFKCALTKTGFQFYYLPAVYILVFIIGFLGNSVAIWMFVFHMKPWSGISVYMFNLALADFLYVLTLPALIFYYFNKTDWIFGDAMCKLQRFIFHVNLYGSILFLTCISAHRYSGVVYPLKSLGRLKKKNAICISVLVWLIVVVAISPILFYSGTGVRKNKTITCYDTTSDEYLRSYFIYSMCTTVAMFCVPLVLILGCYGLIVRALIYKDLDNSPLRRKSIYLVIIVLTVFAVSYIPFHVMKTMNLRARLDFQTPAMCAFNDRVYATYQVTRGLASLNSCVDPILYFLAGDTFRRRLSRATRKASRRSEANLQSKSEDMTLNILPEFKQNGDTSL
Sequence of P2Y purinoceptor 12 (Homo sapiens) (Q9H244 whole entry): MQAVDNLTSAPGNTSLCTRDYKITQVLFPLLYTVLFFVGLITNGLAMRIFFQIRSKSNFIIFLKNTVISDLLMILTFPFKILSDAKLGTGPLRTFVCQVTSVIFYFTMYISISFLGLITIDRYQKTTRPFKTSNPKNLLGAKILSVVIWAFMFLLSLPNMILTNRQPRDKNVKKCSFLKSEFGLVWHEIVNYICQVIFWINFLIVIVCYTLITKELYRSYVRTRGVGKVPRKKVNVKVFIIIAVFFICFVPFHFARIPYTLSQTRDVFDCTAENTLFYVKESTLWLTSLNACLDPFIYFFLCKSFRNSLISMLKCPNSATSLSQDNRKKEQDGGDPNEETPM
T2 sequence (P41231 whole entry): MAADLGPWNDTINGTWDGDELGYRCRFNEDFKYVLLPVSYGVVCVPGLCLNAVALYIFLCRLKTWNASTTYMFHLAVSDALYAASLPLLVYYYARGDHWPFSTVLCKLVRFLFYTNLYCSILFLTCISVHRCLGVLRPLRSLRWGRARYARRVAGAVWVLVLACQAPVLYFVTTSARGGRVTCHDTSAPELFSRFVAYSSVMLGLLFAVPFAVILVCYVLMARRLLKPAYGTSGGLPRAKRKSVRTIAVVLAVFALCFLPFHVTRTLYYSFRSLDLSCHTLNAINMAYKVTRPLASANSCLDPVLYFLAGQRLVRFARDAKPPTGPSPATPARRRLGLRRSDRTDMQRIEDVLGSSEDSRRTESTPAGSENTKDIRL
Sequence of P2Y purinoceptor 4 (Homo sapiens) (P51582 whole entry): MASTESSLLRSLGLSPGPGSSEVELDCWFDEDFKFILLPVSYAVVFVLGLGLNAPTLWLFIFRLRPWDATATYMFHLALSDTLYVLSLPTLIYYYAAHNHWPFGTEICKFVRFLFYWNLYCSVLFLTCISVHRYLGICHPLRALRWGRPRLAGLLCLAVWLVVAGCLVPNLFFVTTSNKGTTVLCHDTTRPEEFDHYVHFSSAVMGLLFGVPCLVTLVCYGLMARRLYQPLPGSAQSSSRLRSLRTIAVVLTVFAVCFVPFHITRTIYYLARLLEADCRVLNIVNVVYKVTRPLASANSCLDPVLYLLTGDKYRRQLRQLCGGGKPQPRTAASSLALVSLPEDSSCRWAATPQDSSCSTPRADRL

Structure (SMILES)	Activity (P2Y purinoceptor 1 [1])	Activity (P2Y purinoceptor 2 [2])	Activity (P2Y purinoceptor 6 [3])	Activity [4]	EC50 (P2Y purinoceptor 1 [5]) [µM]	EC50 (P2Y purinoceptor 2 [6]) [µM]	EC50 (P2Y purinoceptor 6 [7]) [µM]	inhibition [8] [%]	Activity [8]	Kb [9] [µM]	Activity [10]
O=C(Nc1ncnc2c1ncn2[C@@H]1O[C@H](COP(=O)(O)O)C2OC(Cc3ccccc3)OC21)NC1CCCC1 (single isomer, unassigned)	inactive	inactive	inactive	inactive	–	–	–	–	–	–	–
O=C(Nc1ccccc1)Nc1ncnc2c1ncn2[C@@H]1O[C@H](COP(=O)(O)OP(=O)(O)O)[C@@H](O)[C@H]1O	–	–	–	–	2.63	9.4	9.75	–	–	–	–
Nc1ncnc2c1ncn2[C@@H]1O[C@H](COP(=O)(O)O)[C@H]2O[C@@H](c3ccccc3)O[C@H]21	inactive	inactive	inactive	inactive	–	–	–	75	–	–	–
O=c1ccn([C@@H]2O[C@H](COP(=O)(O)OP(=O)(O)OP(=O)(O)OC[C@@H]3O[C@H](n4ccc(=O)[nH]c4=O)[C@@H](O)[C@H]3O)[C@H]3OC(Cc4ccccc4)O[C@H]32)c(=O)[nH]1 (stereo not given in full)	inactive	inactive	–	–	–	–	0.154	–	–	–	–
O=c1ccn([C@@H]2O[C@H](COP(=O)(O)OP(=O)(O)OP(=O)(O)OP(=O)(O)OC[C@@H]3O[C@H](n4ccc(=O)[nH]c4=O)[C@@H](O)[C@H]3O)[C@@H](O)[C@H]2O)c(=O)[nH]1	inactive	–	–	–	–	–	18.6	–	inactive	–	–
Nc1ncnc2c1ncn2[C@@H]1O[C@H](COP(=O)(O)O)[C@H]2OC(C#Cc3ccccc3)O[C@H]21 (stereo not given in full)	inactive	inactive	inactive	inactive	–	–	–	–	–	–	–
Nc1ncnc2c1ncn2[C@@H]1O[C@H](COP(=O)(O)OP(=O)(O)O)[C@H]2O[C@@H](Cc3ccccc3)O[C@H]21	–	–	inactive	–	4.39	13.9	–	–	–	–	–
CCCCCCNC(=O)Nc1ncnc2c1ncn2[C@@H]1O[C@H](COP(=O)(O)O)C2OC(/C=C/c3ccccc3)OC21 (single isomer, unassigned)	inactive	inactive	inactive	inactive	–	–	–	–	–	–	–
O=C(Nc1ccccc1)Nc1ncnc2c1ncn2[C@@H]1O[C@H](COP(=O)(O)O)C2OC(C#Cc3ccccc3)OC21 (single isomer, unassigned)	inactive	inactive	inactive	inactive	–	–	–	–	–	–	–
Nc1ncnc2c1ncn2[C@@H]1O[C@H](COP(=O)(O)O)[C@H]2O[C@@H](Cc3ccccc3)O[C@H]21	inactive	inactive	inactive	inactive	–	–	–	47	–	–	–
O=c1ccn([C@@H]2O[C@H](COP(=O)(O)OP(=O)(O)OP(=O)(O)OP(=O)(O)OC[C@@H]3O[C@H](n4ccc(=O)[nH]c4=O)[C@H]4OC(Cc5ccccc5)O[C@H]43)[C@H]3OC(Cc4ccccc4)O[C@H]32)c(=O)[nH]1 (stereo not given in full)	inactive	–	> 5%	–	–	14.6	–	–	–	0.249	Active
CCCCCCNC(=O)Nc1ncnc2c1ncn2[C@@H]1O[C@H](COP(=O)(O)O)[C@H]2OC(Cc3ccccc3)O[C@H]21 (stereo not given in full)	inactive	inactive	inactive	inactive	–	–	–	–	–	–	–
O=c1ccn([C@@H]2O[C@H](COP(=O)(O)OP(=O)(O)OP(=O)(O)OC[C@@H]3O[C@H](n4ccc(=O)[nH]c4=O)[C@@H](O)[C@H]3O)[C@@H](O)[C@H]2O)c(=O)[nH]1	inactive	–	–	–	–	13.5	0.4	–	inactive	–	–
O=C(Nc1ccccc1)Nc1ncnc2c1ncn2[C@@H]1O[C@H](COP(=O)(O)O)[C@H]2OC(Cc3ccccc3)O[C@H]21 (stereo not given in full)	inactive	inactive	inactive	inactive	–	–	–	–	–	–	–
Nc1ncnc2c1ncn2[C@@H]1O[C@H](COP(=O)(O)OP(=O)(O)OP(=O)(O)OP(=O)(O)OC[C@@H]2O[C@H](n3cnc4c(N)ncnc43)[C@@H](O)[C@H]2O)[C@@H](O)[C@H]1O	–	–	inactive	–	0.426	0.072	–	63	–	–	–
O=C(Nc1ccccc1)Nc1ncnc2c1ncn2[C@@H]1O[C@H](COP(=O)(O)O)[C@@H](O)[C@H]1O	inactive	inactive	inactive	inactive	–	–	–	–	–	–	–
CCNC(=O)Nc1ncnc2c1ncn2[C@@H]1O[C@H](COP(=O)(O)O)[C@H]2OC(Cc3ccccc3)O[C@H]21 (stereo not given in full)	inactive	inactive	inactive	inactive	–	–	–	–	–	–	–
CCNC(=O)Nc1ncnc2c1ncn2[C@@H]1O[C@H](COP(=O)(O)O)[C@H]2OC(c3ccccc3)O[C@H]21 (stereo not given in full)	inactive	inactive	inactive	inactive	–	–	–	–	–	–	–
Nc1ncnc2c1ncn2[C@@H]1O[C@H](COP(=O)(O)O)[C@H]2OC(/C=C/c3ccccc3)O[C@H]21 (stereo not given in full)	inactive	inactive	inactive	inactive	–	–	–	–	–	–	–
CCNC(=O)Nc1ncnc2c1ncn2[C@@H]1O[C@H](COP(=O)(O)O)C2O[C@H](/C=C/c3ccccc3)OC21 (single isomer, unassigned)	inactive	inactive	inactive	inactive	–	–	–	–	–	–	–
CCNC(=O)Nc1ncnc2c1ncn2[C@@H]1O[C@H](COP(=O)(O)O)C2OC(/C=C/c3ccccc3)OC21 (single isomer, unassigned)	inactive	inactive	inactive	inactive	–	–	–	–	–	–	–
CCCCCCNC(=O)Nc1ncnc2c1ncn2[C@@H]1O[C@H](COP(=O)(O)O)C2OC(C#Cc3ccccc3)OC21 (single isomer, unassigned)	inactive	inactive	inactive	inactive	–	–	–	–	–	–	–
CCCC1O[C@@H]2[C@H](O1)[C@@H](COP(=O)(O)OP(=O)(O)OP(=O)(O)OP(=O)(O)OC[C@@H]1O[C@H](n3ccc(=O)[nH]c3=O)[C@@H](O)[C@H]1O)O[C@H]2n1ccc(=O)[nH]c1=O (stereo not given in full)	inactive	–	–	–	–	0.098	30	44	–	–	–
O=C(Nc1ccccc1)Nc1ncnc2c1ncn2[C@@H]1O[C@H](COP(=O)(O)O)C2OC(/C=C/c3ccccc3)OC21 (single isomer, unassigned)	inactive	inactive	inactive	inactive	–	–	–	–	–	–	–
